Among the data in ChEMBL document CHEMBL4390637, “Design, synthesis and biological evaluation of novel inhibitors against cyanobacterial pyruvate dehydrogenase multienzyme complex E1” (Bioorg Med Chem, 2019) are EC50, IC50 and inhibition values, retold here.

The test system of test [1] is Microcystis aeruginosa. Kind of test: Growth inhibition of Microcystis aeruginosa FACHB905 incubated for 7 days. Format: functional, organism-based. In outline: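 Cyanobacteria grown in BG11 medium at 28 °C on a 12 h light/12 h dark cycle for 7 days to logarithmic phase. A 1% inoculum was transferred into fresh medium containing compound at different concentrations and cultured 7 days. OD680 was read, then inhibition rate and EC50 were calculated. Values are means, n = 3.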

The nature of test [2]: Inhibition of Synechocystis sp. PCC6803 PDHC-E1 expressed in Escherichia coli BL-21 (DE3) using 6-DCIP and pyruvate incubated for 5 mins. Further details: species or system Synechocystis sp. PCC 6803. In outline:
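Recombinant Cy-PDHc E1 (E. coli BL-21 (DE3) with GroEL/GroES chaperones, Ni-NTA purified) assayed by DCIP reduction in 50 mM K3PO4 pH 7.2, 0.375 mM DCIP, 0.1 mg/ml enzyme, 200 µM ThDP plus inhibitor, 5 min at 37 °C before saturating pyruvate; IC50 values as means ± SD, n = 3.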

For test [3], the system named is Synechocystis sp. PCC 6803. Briefly: Growth inhibition of Synechocystis sp. PCC6803 incubated for 7 days. It counts as functional, organism-based.
Test [4] concerns Synechocystis sp. PCC 6803. Kind of test: Inhibition of Synechocystis sp. PCC6803 PDHC-E1 expressed in Escherichia coli BL-21 (DE3) at 100 uM using 6-DCIP and pyruvate incubated for 5 mins relative to untreated control. In outline:
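His-tagged Cy-PDHc E1 co-expressed with GroEL/GroES in E. coli BL-21 (DE3), Ni-NTA purified. Mix: 50 mM K3PO4 pH 7.2, 0.375 mM DCIP, 0.1 mg/ml enzyme, 200 µM ThDP, compound 100 μM; preincubated 5 min at 37 °C, reaction started with saturating pyruvate; percent inhibition reported.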

The species entered for test [5] is Sus scrofa. Kind of test: Inhibition of porcine PDHc-E1 at 100 uM using MTT and phenazine methosulfate incubated for 3 mins relative to untreated control. In outline: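 Porcine PDHc E1 activity followed by MTT reduction at 566 nm. Mix: 1.0 mM MgCl2, 0.2 mM ThDP, 0.5 mM MTT, 6.5 mM PMS, 50 mM K3PO4 pH 7.0, 0.75 mg/mL enzyme, compound at 100 μM final; 3 min at 37 °C, then 2 mM sodium pyruvate added to start; percent inhibition reported.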

Setting [6] is: Microcystis aeruginosa, FACHB905, 168 h.
Where [7] appears, read: Synechocystis sp. PCC 6803, 168 h.

As usually defined, the pEC50 is −log10 of the EC50, conventionally taken in molar units. By pIC50 is commonly meant the IC50 on a negative log10 scale, so that one unit is a factor of ten. What is called inhibition is the change of the read-out against control, counted positive when it falls. The low end stands for a weak effect, the high end for a strong effect.

pEC50, pIC50: −log10 of the molar value.

On to `Cc1ncc(Cn2cc(COc3ccc([N+](=O)[O-])cc3)nn2)c(N)n1`, for which the pEC50 in test [1] (setting [6]) and in test [3] (setting [7]) was less than 4.00 in each case. The compound further gave a pIC50 in test [2] of less than 4.00. In test [4], this compound displayed an inhibition of 8.64%.

For `Cc1ncc(Cn2nnc(COC(=O)c3cccc(Cl)c3)c2I)c(N)n1`, the pEC50 is 6.13 in test [1] (setting [6]) and 5.94 in test [3] (setting [7]). Besides, the inhibition was 5.13% in test [5] and 98.7% in test [4]. Moreover, the pIC50 in test [2] is 5.75.

Regarding `Cc1ncc(Cn2nnc(COC(=O)c3ccc([N+](=O)[O-])cc3)c2I)c(N)n1`, the pEC50 in test [1] (setting [6]) was 6.02; in test [3] (setting [7]) it was 5.96. In addition, the inhibition is 10.4% in test [5] and 99.2% in test [4]. In test [2], the pIC50 is 5.77.

For the compound `Cc1ncc(Cn2nnc(COC(=O)c3ccc(F)cc3)c2I)c(N)n1`, the pEC50 is 6.11 in test [1] (setting [6]) and 6.08 in test [3] (setting [7]). Moreover, the inhibition in test [5] stood at 15.3%; in test [4], 95.4%. This compound also showed a negative logarithm of the IC50 (pIC50) in test [2] of 5.79.

Turning to `Cc1ncc(Cn2cc(COC(=O)c3ccc(F)cc3)nn2)c(N)n1`, the pEC50 was 5.91 in test [1] (setting [6]) and 5.68 in test [3] (setting [7]). Further, the figures for the inhibition in test [5] and in test [4] were 17.8% and 99.5%, respectively. The compound also gave a pIC50 in test [2] of 5.41.

In the case of `Cc1ncc(Cn2cc(COc3ccc(F)cc3)nn2)c(N)n1`, the pEC50 in test [1] (setting [6]) and in test [3] (setting [7]) was less than 4.00 in each case. For the same compound, the pIC50 in test [2] is less than 4.00. The same compound yielded an inhibition in test [4] of 16.2%.

In the case of `Cc1ncc(Cn2cc(COC(=O)c3cccc(Cl)c3)nn2)c(N)n1`, the figures for the pEC50 in test [1] (setting [6]) and in test [3] (setting [7]) were 5.89 and 5.74, respectively. In addition, the results for the inhibition in test [5] and in test [4] were 9.62% and 93.2%, respectively. Moreover, the pIC50 in test [2] is 5.43.

For `Cc1ccc(C(=O)OCc2nnn(Cc3cnc(C)nc3N)c2I)cc1`, the pEC50 in test [1] (setting [6]) is 6.07; in test [3] (setting [7]), 5.94. Moreover, the pIC50 in test [2] is 5.73. Moreover, the inhibition in test [4] was found to be 97.1%.

Consider `Cc1ccc(C(=O)OCc2cn(Cc3cnc(C)nc3N)nn2)cc1`, for which the figures for the pEC50 in test [1] (setting [6]) and in test [3] (setting [7]) were 5.92 and 5.84, respectively. In test [2], this compound showed a pIC50 of 5.35. In test [4], this compound came in with an inhibition of 95.3%.

On to `Cc1ncc(Cn2cc(COc3ccccc3)nn2)c(N)n1`, for which the negative logarithm of the EC50 (pEC50) in test [1] (setting [6]) and in test [3] (setting [7]) was less than 4.00 each time. This compound also gave a pIC50 in test [2] of less than 4.00. In test [4], this compound showed an inhibition of 19%.

With `Cc1ncc(Cn2nnc(COC(=O)c3ccccc3)c2I)c(N)n1`, the pEC50 in test [1] (setting [6]) was 6.00; in test [3] (setting [7]) it was 5.84. Moreover, the inhibition was found to be 21% in test [5] and 96.5% in test [4]. Further, the pIC50 in test [2] was 5.71.

`Cc1ncc(Cn2cc(COC(=O)c3ccc(Cl)cc3)nn2)c(N)n1`: the results for the pEC50 in test [1] (setting [6]) and in test [3] (setting [7]) were 5.95 and 5.65, respectively. Also, in test [2], the pIC50 is 5.45. The same compound gave an inhibition in test [4] of 94.2%.

On to `Cc1ncc(Cn2cc(COC(=O)c3ccccc3Cl)nn2)c(N)n1`, for which the pEC50 is 5.84 in test [1] (setting [6]) and 5.61 in test [3] (setting [7]). The inhibition was found to be 7.31% in test [5] and 97.8% in test [4]. In addition, the pIC50 in test [2] is 5.47.

For the compound `Cc1ncc(Cn2cc(COC(=O)c3ccccc3)nn2)c(N)n1`, the values for the pEC50 in test [1] (setting [6]) and in test [3] (setting [7]) were 5.93 and 5.78, respectively. The figures for the inhibition in test [5] and in test [4] were 15.9% and 95.5%, respectively. The same compound showed a negative logarithm of the IC50 (pIC50) in test [2] of 5.45.

Regarding `Cc1ncc(Cn2nnc(COC(=O)c3ccc(Cl)cc3)c2I)c(N)n1`, the pEC50 was 5.97 in test [1] (setting [6]) and 6.05 in test [3] (setting [7]). The compound further showed a pIC50 in test [2] of 5.63. In addition, the inhibition in test [4] was found to be 95.6%.

As for CUPRIC SULFATE, the results for the pEC50 in test [1] and in test [3] were 5.75 and 5.83, respectively.

Consider `Cc1ncc(Cn2nnc(COC(=O)c3ccccc3Cl)c2I)c(N)n1`, for which the pEC50 in test [1] (setting [6]) is 6.05; in test [3] (setting [7]), 5.93. Besides, the inhibition was 9.5% in test [5] and 98.9% in test [4]. In test [2], this compound had a pIC50 of 5.83.

For the compound `Cc1ncc(Cn2cc(COc3ccc(Cl)cc3)nn2)c(N)n1`, the pEC50 in test [1] (setting [6]) and in test [3] (setting [7]) was less than 4.00 each time. Further, the pIC50 in test [2] is less than 4.00. Further, the inhibition in test [4] turned out to be 29.6%.

As to `Cc1ncc(Cn2cc(COC(=O)c3ccc([N+](=O)[O-])cc3)nn2)c(N)n1`, the results for the pEC50 in test [1] (setting [6]) and in test [3] (setting [7]) were 5.88 and 5.79, respectively. The results for the inhibition in test [5] and in test [4] were 13.5% and 95.7%, respectively. The pIC50 in test [2] was 5.45.
